In brackets after ≈: the same amount, converted by molar mass. Activity calls are given as the source filed them. No cut-off for these calls is given here.
What was measured:
[1] = system: Mycobacterium tuberculosis; experiment: Antitubercular activity against Mycobacterium tuberculosis H37Rv ATCC 27294 by radiometric respiratory technique; type: functional
Escherichia coli [2] = experiment: Antibacterial activity against Escherichia coli LCB0010 at 128 ug/mL by broth micro dilution method; type: functional, organism-based
[3] = system: Mycobacterium tuberculosis; experiment: Antitubercular potency, ratio of Rifampicin MIC to drug MIC against Mycobacterium tuberculosis H37Rv ATCC 27294; type: functional
Staphylococcus aureus [4] = experiment: Antibacterial activity against Staphylococcus aureus by broth micro dilution method; type: functional
In short: (§1)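 MIC90 was found by broth microdilution following NCCLS methods. Compounds were tested up to a top concentration of […]. Linezolid and trovafloxacin served as positive controls and DMSO as the negative control.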

Enterococcus faecalis [5] = experiment: Antibacterial activity against Enterococcus faecalis by broth micro dilution method; type: functional; in short: as §1
[6] = system: Mycobacterium tuberculosis; experiment: Antitubercular potency, ratio of Isoniazid MIC to drug MIC against Mycobacterium tuberculosis H37Rv ATCC 27294; type: functional
Enterococcus faecium [7] = experiment: Antibacterial activity against Enterococcus faecium at 128 ug/mL by broth micro dilution method; type: functional, organism-based
Enterococcus faecalis [8] = experiment: Antibacterial activity against vancomycin and linezolid-resistant Enterococcus faecalis at 128 ug/mL by broth micro dilution method; type: functional, organism-based
In short: (§2)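 MIC90 was determined by broth microdilution following NCCLS methods. Linezolid and trovafloxacin were run as positive controls, with DMSO as the negative control. Compounds were tested up to a top concentration of 128.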

Escherichia coli [9] = experiment: Antibacterial activity against Escherichia coli LCB0012 at 128 ug/mL by broth micro dilution method; type: functional, organism-based
Klebsiella pneumoniae = experiment: Antibacterial activity against Klebsiella pneumoniae at 128 ug/mL by broth micro dilution method; type: functional, organism-based
Pseudomonas aeruginosa = experiment: Antibacterial activity against Pseudomonas aeruginosa at 128 ug/mL by broth micro dilution method; type: functional, organism-based
Staphylococcus aureus [10] = experiment: Antibacterial activity against methicillin-resistant Staphylococcus aureus at 128 ug/mL by broth micro dilution method; type: functional, organism-based; in short: as §2
Enterococcus faecalis [11] = experiment: Antibacterial activity against vancomycin-resistant Enterococcus faecalis at 128 ug/mL by broth micro dilution method; type: functional, organism-based; in short: as §2
Moraxella catarrhalis [12] = experiment: Antibacterial activity against Moraxella catarrhalis at 128 ug/mL by broth micro dilution method; type: functional, organism-based
Escherichia coli [13] = experiment: Antibacterial activity against Escherichia coli LCB0011 at 128 ug/mL by broth micro dilution method; type: functional, organism-based
Enterococcus faecium [14] = experiment: Antibacterial activity against vancomycin-resistant Enterococcus faecium by broth micro dilution method; type: functional; settings: for MIC90: Enterococcus faecium; in short: as §2
[15] = system: Staphylococcus epidermidis; experiment: Antibacterial activity against methicillin-resistant Staphylococcus epidermidis at 128 ug/mL by broth micro dilution method; type: functional, organism-based; in short: as §2
Haemophilus influenzae = experiment: Antibacterial activity against Haemophilus influenzae at 128 ug/mL by broth micro dilution method; type: functional, organism-based
[16] = system: Staphylococcus epidermidis; experiment: Antibacterial activity against Staphylococcus epidermidis at 128 ug/mL by broth micro dilution method; type: functional, organism-based
Escherichia coli [17] = experiment: Antibacterial activity against Escherichia coli LCB0012 by broth micro dilution method; type: functional; in short: as §1
Staphylococcus aureus [18] = experiment: Antibacterial activity against Staphylococcus aureus at 128 ug/mL by broth micro dilution method; type: functional, organism-based
Enterococcus faecalis [19] = experiment: Antibacterial activity against Enterococcus faecalis at 128 ug/mL by broth micro dilution method; type: functional, organism-based
[20] = system: Staphylococcus epidermidis; experiment: Antibacterial activity against Staphylococcus epidermidis by broth micro dilution method; type: functional; in short: as §2
Enterococcus faecalis [21] = experiment: Antibacterial activity against vancomycin and linezolid-resistant Enterococcus faecalis by broth micro dilution method; type: functional; in short: as §2
Moraxella catarrhalis [22] = experiment: Antibacterial activity against Moraxella catarrhalis by broth micro dilution method; type: functional; in short: as §1
Staphylococcus aureus [23] = experiment: Antibacterial activity against methicillin-resistant Staphylococcus aureus by broth micro dilution method; type: functional; in short: as §2
Enterococcus faecalis [24] = experiment: Antibacterial activity against vancomycin-resistant Enterococcus faecalis by broth micro dilution method; type: functional; in short: as §2
Escherichia coli [25] = experiment: Antibacterial activity against Escherichia coli LCB0011 by broth micro dilution method; type: functional; in short: as §1
Enterococcus faecium [26] = experiment: Antibacterial activity against vancomycin-resistant Enterococcus faecium at 128 ug/mL by broth micro dilution method; type: functional, organism-based; in short: as §2
[27] = system: Staphylococcus epidermidis; experiment: Antibacterial activity against methicillin-resistant Staphylococcus epidermidis by broth micro dilution method; type: functional; in short: as §2

| SMILES | MIC [1] [µg/mL] | Activity (Escherichia coli [2]) | Ratio [3] | MIC90 (Staphylococcus aureus [4]) [µg/mL] | MIC90 (Enterococcus faecalis [5]) [µg/mL] | Ratio [6] | Activity (Enterococcus faecium [7]) | Activity (Enterococcus faecalis [8]) | Activity (Escherichia coli [9]) | Activity (Klebsiella pneumoniae) | Activity (Pseudomonas aeruginosa) | Activity (Staphylococcus aureus [10]) | Activity (Enterococcus faecalis [11]) | Activity (Moraxella catarrhalis [12]) | Activity (Escherichia coli [13]) | MIC90 (Enterococcus faecium [14]) [µg/mL] | Activity [15] | Activity (Haemophilus influenzae) | Activity [16] | Activity (Enterococcus faecalis [19]) | further results |
| --- | --- | --- | --- | --- | --- | --- | --- | --- | --- | --- | --- | --- | --- | --- | --- | --- | --- | --- | --- | --- | --- |
| COc1ccccc1C1C(C)C(=O)C(C)C(c2ccccc2OC)N1C(=O)Cn1cnc2ccccc21 (stereo unspecified) | 128 (≈ 257 µM) | inactive | 25 | 32 (≈ 64.3 µM) | 64 (≈ 129 µM) | 0.19 | inactive | inactive | inactive | inactive | inactive | inactive | inactive | inactive | inactive | 16 (≈ 32.2 µM) | inactive | inactive | inactive | – | – |
| Cc1ccc(C2CC(=O)C(C)C(c3ccc(C)cc3)N2C(=O)Cn2cnc3ccccc32)cc1 (stereo unspecified) | – | inactive | – | – | – | – | inactive | inactive | – | inactive | inactive | inactive | inactive | inactive | inactive | 64 (≈ 142 µM) | inactive | inactive | inactive | inactive | MIC90 (Escherichia coli [17]): 128 µg/mL (≈ 283 µM); Activity (Staphylococcus aureus [18]): inactive |
| CCOC(=O)C1=C(O)CC(c2ccccc2)N(C(=O)Cn2cnc3ccccc32)C1c1ccccc1 (stereo unspecified) | 16 (≈ 33.2 µM) | inactive | 200 | 32 (≈ 66.5 µM) | 128 (≈ 266 µM) | 1.56 | inactive | – | inactive | inactive | inactive | inactive | inactive | – | inactive | 64 (≈ 133 µM) | inactive | inactive | – | – | MIC90 [20]: 128 µg/mL (≈ 266 µM); MIC90 (Enterococcus faecalis [21]): 128 µg/mL (≈ 266 µM); MIC90 (Moraxella catarrhalis [22]): 64 µg/mL (≈ 133 µM) |
| CO[C@H]1/C=C/O[C@@]2(C)Oc3c(C)c(O)c4c(O)c(c(/C=N/N5CCN(C)CC5)c(O)c4c3C2=O)NC(=O)/C(C)=C\C=C\[C@H](C)[C@H](O)[C@@H](C)[C@@H](O)[C@@H](C)[C@H](OC(C)=O)[C@@H]1C [RIFAMPIN] | 32 (≈ 38.9 µM) | – | – | – | – | – | – | – | – | – | – | – | – | – | – | – | – | – | – | – | – |
| Cc1ccc(C2C(C)C(=O)C(C)C(c3ccc(C)cc3)N2C(=O)Cn2cnc3ccccc32)cc1 (stereo unspecified) | – | inactive | – | 64 (≈ 137 µM) | 128 (≈ 275 µM) | – | inactive | inactive | – | inactive | inactive | – | – | inactive | – | 32 (≈ 68.7 µM) | inactive | inactive | inactive | – | MIC90 (Staphylococcus aureus [23]): 64 µg/mL (≈ 137 µM); MIC90 (Enterococcus faecalis [24]): 128 µg/mL (≈ 275 µM); MIC90 (Escherichia coli [25]): 128 µg/mL (≈ 275 µM) |
| NNC(=O)c1ccncc1 [ISONIAZID] | 0.25 (≈ 1.82 µM) | – | – | – | – | – | – | – | – | – | – | – | – | – | – | – | – | – | – | – | – |
| COc1cc(OC)cc(C2CC(=O)C(C)C(c3cc(OC)cc(OC)c3)N2C(=O)Cn2cnc3ccccc32)c1 (stereo unspecified) | – | inactive | – | – | – | – | inactive | inactive | inactive | inactive | inactive | inactive | inactive | inactive | inactive | – | inactive | inactive | inactive | inactive | Activity (Enterococcus faecium [26]): inactive; Activity (Staphylococcus aureus [18]): inactive |
| COc1ccc(C2C(C)C(=O)C(C)C(c3ccc(OC)cc3)N2C(=O)Cn2cnc3ccccc32)cc1 (stereo unspecified) | 64 (≈ 129 µM) | inactive | 50 | 16 (≈ 32.2 µM) | 64 (≈ 129 µM) | 0.39 | inactive | inactive | – | inactive | inactive | – | inactive | – | inactive | 16 (≈ 32.2 µM) | inactive | inactive | inactive | – | MIC90 (Staphylococcus aureus [23]): 128 µg/mL (≈ 257 µM); MIC90 (Escherichia coli [17]): 128 µg/mL (≈ 257 µM); MIC90 (Moraxella catarrhalis [22]): 16 µg/mL (≈ 32.2 µM) |
| COc1ccc(C2CC(=O)C(C)C(c3ccc(OC)cc3)N2C(=O)Cn2cnc3ccccc32)cc1 (stereo unspecified) | – | inactive | – | – | – | – | inactive | inactive | – | inactive | inactive | inactive | inactive | inactive | inactive | 128 (≈ 265 µM) | inactive | inactive | inactive | inactive | MIC90 (Escherichia coli [17]): 128 µg/mL (≈ 265 µM); Activity (Staphylococcus aureus [18]): inactive |
| CCOC(=O)C1=C(OS(=O)(=O)c2cccs2)CC(c2ccccc2)N(C(=O)CCl)C1c1ccccc1 (stereo unspecified) | 32 (≈ 58.6 µM) | inactive | 100 | 32 (≈ 58.6 µM) | – | 0.78 | inactive | inactive | inactive | inactive | inactive | – | inactive | – | – | – | – | inactive | – | inactive | MIC90 (Staphylococcus aureus [23]): 64 µg/mL (≈ 117 µM); MIC90 [20]: 64 µg/mL (≈ 117 µM); MIC90 (Moraxella catarrhalis [22]): 32 µg/mL (≈ 58.6 µM); MIC90 [27]: 128 µg/mL (≈ 234 µM); MIC90 (Escherichia coli [25]): 128 µg/mL (≈ 234 µM); Activity (Enterococcus faecium [14]): 32 µg/mL |
